Test results from ChEMBL document CHEMBL1154342, “Scaffold-based design and synthesis of potent N-type calcium channel blockers” (Bioorg Med Chem Lett, 2009).
Calls of active or inactive are those of the source. The rule behind the calls is not given here.

Experiments:
[1] = target: Voltage-dependent L-type calcium channel subunit beta-1/alpha-1B/alpha-2/delta-1 (Rattus norvegicus, UniProt Q02294); test: Blocking of rat N-type calcium channel alpha-1B/alpha-2-delta-1/beta-1b activity expressed in HEK293 cells assessed as whole cell current by whole cell patch clamp assay; format: cell-based
How it was run: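 HEK293 cells transiently transfected with rat channel subunits, recorded 24–72 h post-transfection. Whole-cell patch clamp with barium as charge carrier; currents elicited from a holding potential of −100 mV to the peak of the current–voltage relation. Each compound tested on 3–5 cells; IC50 estimated.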

[2] = organism: Rattus norvegicus; test: Selectivity ratio of IC50 for rat Voltage-dependent L-type calcium channel to IC50 for rat N-type calcium channel
How it was run: (§1)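 HEK293 cells transiently transfected with rat channel subunits and recorded 24–72 h later. Whole-cell patch clamp used barium as the charge carrier. Currents were elicited from a holding potential of −100 mV to the peak of each channel's current–voltage relation. Each compound was tested on 3–5 cells per subtype.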

[3] = Half life in rat at 2 mg/kg, iv; format: ADME, organism-based; design: dose 2 mg/kg, route intravenous; conditions: in vivo
How it was run: (§2)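 Rats given a single dose by vein (2 mg/kg) or by mouth (10 mg/kg). Plasma sampled, with AUC taken to 8 h and extrapolated to infinity. Cmax is the highest observed concentration, and Tmax is the time to it. Half-life, apparent volume of distribution, plasma clearance and oral bioavailability were also derived. Values are given as mean with standard error.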

[4] = test system: Rattus norvegicus; test: Apparent oral clearance in rat at 10 mg/kg, po; conditions: in vivo
[5] = Half life in rat at 10 mg/kg, po; conditions: in vivo
[6] = Blocking of rat Voltage-dependent L-type calcium channel alpha1c/alpha2delta-1/beta1b activity expressed in HEK293 cells assessed as whole cell current by whole cell patch clamp assay; format: cell-based; how it was run: as §1
[7] = AUC (0 to infinity) in rat at 10 mg/kg, po; conditions: plasma
[8] = Volume of distribution at steady state in rat at 2 mg/kg, iv; format: ADME, organism-based; design: dose 2 mg/kg, route intravenous; conditions: in vivo, read-out: Vdss; how it was run: as §2
[9] = Cmax in rat at 10 mg/kg, po; conditions: in vivo
[10] = AUC (0 to 8 hrs) in rat at 2 mg/kg, iv; format: ADME, organism-based; design: time < 8 hr, dose 2 mg/kg, route intravenous; conditions: plasma; how it was run: as §2
[11] = AUC (0 to 8 hrs) in rat at 10 mg/kg, po; conditions: plasma
[12] = test system: Rattus norvegicus; test: Analgesic activity against phse 2A portion of rat formalin-induced inflammatory pain model assessed as flinches at 25 mg/kg, ip; format: functional, organism-based; design: dose 25 mg/kg
How it was run: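 Rat formalin inflammatory pain model with the phase IIA portion scored. Compounds were given intraperitoneally at 25 mg/kg, using 24–26 animals per group.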

[13] = Oral bioavailability in rat at 10 mg/kg, po; conditions: in vivo
[14] = Cmax in rat at 2 mg/kg, iv; format: ADME, organism-based; design: dose 2 mg/kg, route intravenous; conditions: in vivo; how it was run: as §2
[15] = AUC (0 to infinity) in rat at 2 mg/kg, iv; format: ADME, organism-based; design: time infinity, dose 2 mg/kg, route intravenous; conditions: plasma; how it was run: as §2
[16] = target: Voltage-gated inwardly rectifying potassium channel KCNH2 (Homo sapiens, UniProt Q12809); test: Inhibition of human ERG current
How it was run: (§3)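 Whole-cell patch clamp of HEK cells stably expressing hERG, measuring peak tail currents. A single 1 µM application was used for the screen. The concentration–response used 0.1, 1, 3 and 10 µM against a 0.1% DMSO control, with n = 4 per concentration.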

[17] = Displacement of radioligand from Voltage-dependent L-type calcium channel at 10 uM
[18] = target: Cannabinoid receptor 1 (Homo sapiens) (UniProt P21554); test: Displacement of radioligand from cannabinoid CB1 receptor at 10 uM
[19] = Displacement of radioligand from voltage-gated sodium channel at 10 uM
[20] = target: hERG (KCNH2) (Homo sapiens, UniProt Q12809); test: Inhibition of human ERG current at 1 uM; how it was run: as §3
[21] = target: Mu-type opioid receptor (Homo sapiens) (UniProt P35372); test: Displacement of radioligand from mu opioid receptor at 10 uM
Mu-type opioid receptor (Homo sapiens), sequence (P35372 whole entry): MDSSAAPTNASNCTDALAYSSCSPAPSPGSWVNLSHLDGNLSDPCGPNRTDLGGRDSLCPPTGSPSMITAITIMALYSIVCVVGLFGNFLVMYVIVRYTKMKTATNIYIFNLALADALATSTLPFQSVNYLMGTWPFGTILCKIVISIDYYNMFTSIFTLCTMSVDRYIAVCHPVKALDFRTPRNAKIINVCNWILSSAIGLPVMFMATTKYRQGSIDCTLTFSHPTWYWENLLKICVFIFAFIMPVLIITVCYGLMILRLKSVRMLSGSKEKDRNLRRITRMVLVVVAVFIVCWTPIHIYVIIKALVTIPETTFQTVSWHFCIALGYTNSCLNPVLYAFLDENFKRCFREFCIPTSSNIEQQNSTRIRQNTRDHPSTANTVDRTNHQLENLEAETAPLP

Voltage-dependent L-type calcium channel subunit beta-1/alpha-1B/alpha-2/delta-1, sequence (Q02294 whole entry): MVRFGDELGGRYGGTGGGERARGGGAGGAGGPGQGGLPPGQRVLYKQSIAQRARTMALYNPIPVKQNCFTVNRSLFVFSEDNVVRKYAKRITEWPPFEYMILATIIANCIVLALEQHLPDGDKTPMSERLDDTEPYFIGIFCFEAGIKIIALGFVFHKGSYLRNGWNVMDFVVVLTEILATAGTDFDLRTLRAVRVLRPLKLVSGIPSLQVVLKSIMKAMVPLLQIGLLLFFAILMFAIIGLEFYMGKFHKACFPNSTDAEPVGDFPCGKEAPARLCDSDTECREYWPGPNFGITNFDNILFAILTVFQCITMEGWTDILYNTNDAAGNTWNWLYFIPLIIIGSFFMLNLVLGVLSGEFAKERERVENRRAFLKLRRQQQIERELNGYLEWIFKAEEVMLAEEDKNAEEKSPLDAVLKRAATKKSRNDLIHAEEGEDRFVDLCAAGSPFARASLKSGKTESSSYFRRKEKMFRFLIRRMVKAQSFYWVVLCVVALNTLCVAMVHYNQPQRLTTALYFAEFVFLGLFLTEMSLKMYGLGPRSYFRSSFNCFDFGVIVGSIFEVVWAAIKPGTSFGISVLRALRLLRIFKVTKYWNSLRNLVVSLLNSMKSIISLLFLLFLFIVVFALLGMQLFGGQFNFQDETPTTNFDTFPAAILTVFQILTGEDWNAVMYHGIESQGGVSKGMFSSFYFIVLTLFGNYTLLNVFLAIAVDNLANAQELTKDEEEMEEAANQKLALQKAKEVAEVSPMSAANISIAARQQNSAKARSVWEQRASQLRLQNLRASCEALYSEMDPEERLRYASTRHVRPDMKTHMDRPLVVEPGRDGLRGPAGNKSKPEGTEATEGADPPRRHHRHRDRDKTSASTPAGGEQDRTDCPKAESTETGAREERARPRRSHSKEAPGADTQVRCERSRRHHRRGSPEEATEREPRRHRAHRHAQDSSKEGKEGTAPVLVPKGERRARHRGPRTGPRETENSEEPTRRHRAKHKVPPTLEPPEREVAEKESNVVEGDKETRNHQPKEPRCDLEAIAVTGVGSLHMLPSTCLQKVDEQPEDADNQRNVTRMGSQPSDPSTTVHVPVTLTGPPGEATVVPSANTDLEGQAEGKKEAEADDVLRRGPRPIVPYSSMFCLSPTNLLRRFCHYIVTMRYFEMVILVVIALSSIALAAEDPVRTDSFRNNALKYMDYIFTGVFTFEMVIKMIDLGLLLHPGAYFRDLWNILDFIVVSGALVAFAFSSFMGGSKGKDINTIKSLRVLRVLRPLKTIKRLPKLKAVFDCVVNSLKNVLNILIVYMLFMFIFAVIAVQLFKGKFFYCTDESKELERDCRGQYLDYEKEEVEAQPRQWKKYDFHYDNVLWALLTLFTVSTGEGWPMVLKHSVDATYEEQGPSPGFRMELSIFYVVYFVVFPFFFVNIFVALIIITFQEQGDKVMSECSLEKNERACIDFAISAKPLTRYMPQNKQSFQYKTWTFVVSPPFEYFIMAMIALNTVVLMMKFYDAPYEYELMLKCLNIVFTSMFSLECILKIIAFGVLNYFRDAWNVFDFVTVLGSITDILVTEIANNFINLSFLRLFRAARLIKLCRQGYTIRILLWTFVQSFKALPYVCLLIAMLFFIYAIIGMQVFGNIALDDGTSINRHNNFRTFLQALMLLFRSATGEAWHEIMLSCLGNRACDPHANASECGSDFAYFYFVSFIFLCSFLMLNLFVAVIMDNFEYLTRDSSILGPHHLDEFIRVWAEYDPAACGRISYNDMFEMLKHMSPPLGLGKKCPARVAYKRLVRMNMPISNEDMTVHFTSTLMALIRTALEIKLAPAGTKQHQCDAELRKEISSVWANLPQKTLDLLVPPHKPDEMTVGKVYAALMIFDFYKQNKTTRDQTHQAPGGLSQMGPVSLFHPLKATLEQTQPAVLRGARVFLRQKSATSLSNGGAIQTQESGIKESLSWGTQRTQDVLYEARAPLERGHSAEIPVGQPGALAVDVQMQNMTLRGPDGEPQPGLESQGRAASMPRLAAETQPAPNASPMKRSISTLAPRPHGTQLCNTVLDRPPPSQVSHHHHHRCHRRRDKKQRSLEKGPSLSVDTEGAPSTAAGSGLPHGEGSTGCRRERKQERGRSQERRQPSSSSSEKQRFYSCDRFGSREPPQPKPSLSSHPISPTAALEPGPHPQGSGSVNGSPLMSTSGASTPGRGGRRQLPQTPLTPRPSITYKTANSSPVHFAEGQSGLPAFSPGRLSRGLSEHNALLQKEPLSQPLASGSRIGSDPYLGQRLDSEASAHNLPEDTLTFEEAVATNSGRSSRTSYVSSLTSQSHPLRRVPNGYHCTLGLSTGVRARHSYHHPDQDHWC
Voltage-dependent L-type calcium channel subunit beta-1/alpha-1B/alpha-2/delta-1, sequence (P54283 whole entry partner): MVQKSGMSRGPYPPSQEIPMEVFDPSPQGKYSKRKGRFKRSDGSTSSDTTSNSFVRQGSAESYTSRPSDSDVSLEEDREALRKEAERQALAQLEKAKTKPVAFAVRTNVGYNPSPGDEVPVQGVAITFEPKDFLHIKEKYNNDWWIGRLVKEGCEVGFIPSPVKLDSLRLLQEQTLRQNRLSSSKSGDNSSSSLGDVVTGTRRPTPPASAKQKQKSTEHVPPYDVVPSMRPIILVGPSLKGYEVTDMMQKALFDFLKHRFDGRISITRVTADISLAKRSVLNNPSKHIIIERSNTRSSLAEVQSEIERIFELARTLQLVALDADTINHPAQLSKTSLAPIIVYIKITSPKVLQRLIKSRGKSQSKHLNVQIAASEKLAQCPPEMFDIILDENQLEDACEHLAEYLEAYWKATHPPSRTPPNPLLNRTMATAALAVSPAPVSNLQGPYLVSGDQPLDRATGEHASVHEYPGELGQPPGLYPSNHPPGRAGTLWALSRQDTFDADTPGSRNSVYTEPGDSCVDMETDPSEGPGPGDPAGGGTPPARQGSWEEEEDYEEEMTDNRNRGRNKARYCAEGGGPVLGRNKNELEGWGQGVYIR
Voltage-dependent L-type calcium channel subunit beta-1/alpha-1B/alpha-2/delta-1, sequence (P54290 25-944 partner limits assumed): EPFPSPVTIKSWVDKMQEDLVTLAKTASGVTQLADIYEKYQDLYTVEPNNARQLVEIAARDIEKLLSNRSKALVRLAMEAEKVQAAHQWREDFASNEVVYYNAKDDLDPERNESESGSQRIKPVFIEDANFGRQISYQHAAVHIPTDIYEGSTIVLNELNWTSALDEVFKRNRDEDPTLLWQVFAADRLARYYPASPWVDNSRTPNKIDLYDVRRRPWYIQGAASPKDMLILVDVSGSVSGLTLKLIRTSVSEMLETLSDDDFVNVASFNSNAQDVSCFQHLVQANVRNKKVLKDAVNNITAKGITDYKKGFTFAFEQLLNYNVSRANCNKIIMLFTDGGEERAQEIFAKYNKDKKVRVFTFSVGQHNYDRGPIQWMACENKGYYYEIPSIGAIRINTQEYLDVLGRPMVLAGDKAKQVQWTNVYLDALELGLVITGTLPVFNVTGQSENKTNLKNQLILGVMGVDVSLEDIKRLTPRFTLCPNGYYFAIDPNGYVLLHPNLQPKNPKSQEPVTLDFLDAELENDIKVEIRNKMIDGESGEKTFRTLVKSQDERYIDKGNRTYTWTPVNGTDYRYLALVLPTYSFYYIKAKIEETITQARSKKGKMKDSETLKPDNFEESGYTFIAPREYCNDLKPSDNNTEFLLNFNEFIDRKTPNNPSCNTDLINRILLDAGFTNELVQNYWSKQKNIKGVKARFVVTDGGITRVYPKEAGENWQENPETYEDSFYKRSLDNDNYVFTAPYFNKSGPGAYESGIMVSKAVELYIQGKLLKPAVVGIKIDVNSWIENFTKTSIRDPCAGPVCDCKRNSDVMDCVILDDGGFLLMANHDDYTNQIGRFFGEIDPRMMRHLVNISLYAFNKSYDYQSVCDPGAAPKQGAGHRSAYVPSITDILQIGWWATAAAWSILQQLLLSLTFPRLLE
Voltage-dependent L-type calcium channel subunit beta-1/alpha-1B/alpha-2/delta-1, sequence (P54290 945-1091 partner limits assumed): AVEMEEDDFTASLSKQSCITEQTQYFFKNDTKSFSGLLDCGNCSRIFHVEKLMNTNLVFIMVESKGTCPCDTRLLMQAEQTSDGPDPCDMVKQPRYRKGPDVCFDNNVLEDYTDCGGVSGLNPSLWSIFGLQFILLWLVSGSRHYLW
Cannabinoid receptor 1 (Homo sapiens), sequence (P21554 whole entry): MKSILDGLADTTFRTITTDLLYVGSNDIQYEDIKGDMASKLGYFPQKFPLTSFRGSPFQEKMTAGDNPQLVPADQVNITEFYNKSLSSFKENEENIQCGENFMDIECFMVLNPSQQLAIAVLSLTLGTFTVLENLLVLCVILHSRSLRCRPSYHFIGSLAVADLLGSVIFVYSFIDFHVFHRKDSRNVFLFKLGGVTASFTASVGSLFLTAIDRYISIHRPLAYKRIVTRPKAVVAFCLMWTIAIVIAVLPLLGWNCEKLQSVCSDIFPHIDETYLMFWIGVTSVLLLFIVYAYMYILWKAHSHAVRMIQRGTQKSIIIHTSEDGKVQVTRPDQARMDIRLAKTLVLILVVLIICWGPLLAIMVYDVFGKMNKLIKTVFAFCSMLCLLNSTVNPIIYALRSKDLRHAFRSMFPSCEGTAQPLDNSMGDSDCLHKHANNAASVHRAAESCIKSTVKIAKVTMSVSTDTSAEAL

SMILES: O=C(CCCC(c1ccccc1)c1ccccc1)N1CCN(C(c2ccccc2)c2ccccc2)CC1
- IC50 [1]: > 50000 nM

SMILES: c1ccc(C(CCCCN2CCN(C(c3ccccc3)c3ccccc3)CC2)c2ccccc2)cc1
- IC50 [1]: 20000 nM

SMILES: COc1cc(C(=O)N2CCN(C(=O)CCCCC(c3ccc(F)cc3)c3ccc(F)cc3)CC2)cc(OC)c1OC
- IC50 [1]: 540 nM

SMILES: O=C(CCCCC(c1ccccc1)c1ccccc1)N1CCN(C/C=C/c2ccccc2)CC1 (stereo in doubt; 5a) [listing 1 of 2 here]
- Ratio IC50 [2]: 8

SMILES: COc1cc(CN2CCN(C(=O)CCCCC(c3ccc(F)cc3)c3ccc(F)cc3)CC2)cc(OC)c1OC
- IC50 [1]: 190 nM

SMILES: COc1cc(C(=O)N2CCN(CCCCCC(c3ccc(F)cc3)c3ccc(F)cc3)CC2)cc(OC)c1OC
- half-life [3]: 5 h
- CL/F [4]: 170 mL/min/kg
- half-life [5]: 4.5 h
- IC50 [1]: 110 nM
- IC50 ([6]; HEK293): 2840 nM
- AUC(0-inf) [7]: 1020 ng·h/mL
- Vd [8]: 11.7 L/kg
- Cmax [9]: 173 ng/mL
- AUC(0-t) at 8 h [10]: 725 ng·h/mL
- AUC(0-t) at 8 h [11]: 753 ng·h/mL
- Activity [12]: Active
- bioavailability [13]: 21%
- Cmax [14]: 462 ng/mL
- AUC(0-inf) [15]: 975 ng·h/mL

SMILES: COc1ccc(/C=C/CN2CCN(C(=O)CCCCC(c3ccccc3)c3ccccc3)CC2)cc1
- IC50 [1]: 190 nM

SMILES: COc1ccc(CN2CCN(C(c3ccc(F)cc3)c3ccc(F)cc3)CC2)c(OC)c1OC [LOMERIZINE]
- Ratio IC50 [2]: 1.7
- IC50 ([6]; HEK293): 150 nM

SMILES: c1ccc(C(CCN2CCN(C(c3ccccc3)c3ccccc3)CC2)c2ccccc2)cc1
- IC50 [1]: 5000 nM

SMILES: c1ccc(C(CN2CCN(C(c3ccccc3)c3ccccc3)CC2)c2ccccc2)cc1
- IC50 [1]: > 50000 nM

SMILES: Nc1ccc(/C=C/C(=O)N2CCN(C(=O)CCCCC(c3ccccc3)c3ccccc3)CC2)cc1
- Ratio IC50 [2]: 5.5
- IC50 [1]: 150 nM
- IC50 ([6]; HEK293): 830 nM

SMILES: O=C(C(c1ccccc1)c1ccccc1)N1CCN(C(c2ccccc2)c2ccccc2)CC1
- IC50 [1]: > 50000 nM

SMILES: O=C(NC(c1ccccc1)c1ccccc1)N1CCN(C(c2ccccc2)c2ccccc2)CC1
- Ratio IC50 [2]: 12
- IC50 ([6]; HEK293): 1840 nM

SMILES: O=C(CCCCC(c1ccccc1)c1ccccc1)N1CCN(C/C=C/c2ccccc2)CC1 (stereo in doubt; 5c) [listing 1 of 2 here]
- Ratio IC50 [2]: 2.8

SMILES: O=C(CCCCC(c1ccccc1)c1ccccc1)N1CCN(C/C=C/c2ccccc2)CC1 (stereo in doubt; 5c) [listing 2 of 2 here]
- IC50 [1]: 120 nM
- IC50 ([6]; hek293): 330 nM

SMILES: O=C(CC(c1ccccc1)c1ccccc1)N1CCN(C(c2ccccc2)c2ccccc2)CC1 [Z160]
- Ratio IC50 [2]: 111
- IC50 [16]: 7400 nM
- half-life [3]: 3.3 h
- CL/F [4]: 164 mL/min/kg
- half-life [5]: 2.1 h
- Activity [17]: Active
- IC50 [1]: 110 nM
- IC50 ([6]; HEK293): 12200 nM
- AUC(0-inf) [7]: 1140 ng·h/mL
- Vd [8]: 5.79 L/kg
- Cmax [9]: 235 ng/mL
- Activity [18]: Active
- Activity [19]: Active
- AUC(0-t) at 8 h [10]: 715 ng·h/mL
- AUC(0-t) at 8 h [11]: 999 ng·h/mL
- inhibition at 1 µM [20]: 24.8%
- Activity [21]: Active
- Activity [12]: Active
- bioavailability [13]: 30%
- Cmax [14]: 771 ng/mL
- AUC(0-inf) [15]: 761 ng·h/mL

SMILES: O=C(/C=C/c1cccc2c1OCO2)N1CCN(C(=O)CCCCC(c2ccccc2)c2ccccc2)CC1
- Ratio IC50 [2]: 5.7
- IC50 [1]: 130 nM
- IC50 ([6]; HEK293): 740 nM

SMILES: COc1ccc(/C=C/C(=O)N2CCN(C(=O)CCCCC(c3ccccc3)c3ccccc3)CC2)cc1
- Ratio IC50 [2]: 2.8
- IC50 [1]: 90 nM
- IC50 ([6]; HEK293): 250 nM

SMILES: c1ccc(C(CCCCCN2CCN(C(c3ccccc3)c3ccccc3)CC2)c2ccccc2)cc1
- IC50 [1]: 50000 nM

SMILES: c1ccc(C(CCCN2CCN(C(c3ccccc3)c3ccccc3)CC2)c2ccccc2)cc1
- IC50 [1]: 6000 nM

SMILES: O=C(CCCCC(c1ccccc1)c1ccccc1)N1CCN(C(c2ccccc2)c2ccccc2)CC1
- IC50 [1]: 50000 nM

SMILES: O=C(CCCCC(c1ccccc1)c1ccccc1)N1CCN(C/C=C/c2cccc3c2OCO3)CC1
- IC50 [1]: 190 nM

SMILES: O=C(CCCCC(c1ccc(F)cc1)c1ccc(F)cc1)N1CCN(C/C=C/c2ccccc2)CC1
- Ratio IC50 [2]: 1.3
- IC50 [1]: 90 nM
- IC50 ([6]; HEK293): 120 nM

SMILES: O=C(CCC(c1ccccc1)c1ccccc1)N1CCN(C(c2ccccc2)c2ccccc2)CC1
- IC50 [1]: 23000 nM

SMILES: Fc1ccc(C(c2ccc(F)cc2)N2CCN(C/C=C/c3ccccc3)CC2)cc1 [FLUNARIZINE]
- Ratio IC50 [2]: 3.9
- IC50 [1]: 80 nM
- IC50 ([6]; HEK293): 310 nM

SMILES: O=C(CCCCC(c1ccccc1)c1ccccc1)N1CCN(C/C=C/c2ccccc2)CC1 (stereo in doubt; 5a) [listing 2 of 2 here]
- IC50 [1]: 50 nM
- IC50 ([6]; HEK293): 390 nM
